This note sets out measurements from ChEMBL document CHEMBL4396876, “Antisulfatase, Osteogenic, and Anticancer Activities of Steroid Sulfatase Inhibitor EO-33 in Mice” (J Med Chem, 2019).

A short description of series [1]: Hepatotoxicity in ovariectomized-induced C57BL/6 mouse model of osteoporosis assessed as effect on liver weight at 1 mg/kg, sc administered 6 days per week for 70 days measured post last dose by necropsy analysis. Conditions: in vivo. It is filed as toxicity, organism-based.
Series [2] in a line: Toxicity in ovariectomized-induced C57BL/6 mouse model of osteoporosis assessed as effect on body weight at 1 mg/kg, sc administered 6 days per week for 70 days measured post last dose. It is filed as organism-based. Conditions: in vivo. The method in brief:
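Female C57BL/6 mice, 63-70 days old, ovariectomized under isoflurane (sham-operated controls), randomized by weight into groups of 8. Treated SC in 0.1 mL MC:EtOH (92:8) over 70 days; sham and OVX controls received vehicle alone. Mice weighed at the end of the protocol before necropsy.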

Series [3] has as its system Mus musculus. Kind of series: Osteogenic activity in ovariectomized-induced C57BL/6 mouse model of osteoporosis assessed as recovery of tibia weight at 1 mg/kg, sc administered 6 days per week for 70 days relative to control. It is filed as functional. The method in brief:
(§1)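 Female C57BL/6 mice (63–70 days) ovariectomized under isoflurane; sham controls kept. 8/group, dosed SC in 0.1 mL MC:EtOH (92:8) for 70 days. Tibias excised and weighed (mg/g body weight). Calcium measured by ICP-MS after calcination at 600 °C for 6 h and HNO3 microwave digestion; expressed as mg/g tibia.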

Series [4] relates to Mus musculus. Briefly: Osteogenic activity in ovariectomized-induced C57BL/6 mouse model of osteoporosis assessed as recovery of tibia calcium content at 1 mg/kg, sc administered 6 days per week for 70 days by Triple Quad ICP-MS analysis relative to control. It is filed as functional. The method in brief:
as §1

For series [5], the system named is Mus musculus. Briefly: Estrogenic activity in ovariectomized-induced C57BL/6 mouse model of osteoporosis assessed as stimulation of uterus weight at 1 mg/kg, sc administered 6 days per week for 70 days measured post last dose by necropsy analysis. It is filed as ADME, organism-based. Conditions: in vivo.
For series [6], the system named is Mus musculus. Kind of series: Osteogenic activity in ovariectomized-induced C57BL/6 mouse model of osteoporosis assessed as recovery of tibia weight at 5 ug/kg, sc treated for 70 days relative to control. It counts as functional. A digest of the protocol: as §1
Series [7] has as its system Mus musculus. Briefly: Osteogenic activity in ovariectomized-induced C57BL/6 mouse model of osteoporosis assessed as recovery of tibia calcium content at 5 ug/kg, sc treated for 70 days by Triple Quad ICP-MS analysis relative to control. It counts as functional. The method in brief:
as §1

Series [8] relates to Mus musculus. Kind of series: Ex vivo inhibition of STS in ovariectomized Balb/c mouse liver homogenates assessed as reduction in transformation of [3H]-E1S into [3H]-E1 at 5 mg/kg, sc administered once daily starting from day 2 to day 10 using MC/EtOH formulation and E1S addition on day 5 to 10 measured on day 11 by liquid scintillation counting method relative to control. It is filed as functional. The method in brief: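 Livers collected on day 11 from the OVX Balb/c uterotrophic protocol and homogenized in cold pH 7.4 phosphate buffer with protease inhibitors. 2000 g supernatant, 100 or 500 µg protein, incubated with [3H]-E1S/E1S (final 1 µM) in PBS for 2 h at 37 °C. Xylene extraction, then scintillation counting of both phases. Result given as % E1 formed. Triplicate.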

Series [9] deals with Mus musculus. Briefly: In vivo inhibition of STS in ovariectomized Balb/c mouse assessed as reduction in E1S-stimulated uterus weight at 5 mg/kg, sc administered once daily starting from day 2 to day 10 using MC/EtOH formulation and E1S addition on day 5 to 10 measured on day 11 relative to control. It is filed as functional. A digest of the protocol:
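Female Balb/c mice (15–20 g) ovariectomized under isoflurane, 5/group. Inhibitor given SC in 0.1 mL MC:EtOH (92:8) on days 2–10. E1S (2 µg/mouse, BID) or E1 (0.06 µg/mouse, ID) given SC on days 5–10. Vehicle controls included. Uterus dissected and weighed on day 11. Means ± SEM.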

Series [10] is described as follows: Drug level in Balb/c mouse treated with 2-{[4-({(Furan-2-ylmethyl)[(5-methylthiophen-2-yl)-methyl]amino}methyl)phenyl]carbonyl}-1,2,3,4-tetrahydroisoquinolin-7-yl Sulfamate assessed as metabolite formation at 30 mg/kg, sc administered as single dose using MC/EtOH formulation by LC-MS/MS analysis. It is filed as ADME, organism-based. To be noted: in vivo. The method in brief: (§2)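 Phenol metabolite EO-29 measured by LC-MS/MS in plasma of female Balb/c mice fasted 8 h, then given a single 30 mg/kg dose of the sulfamate in MC:EtOH (92:8), 0.1 mL, SC or by gavage. Sampled at 1, 3, 7, 12 and 24 h by cardiac puncture (2–3 mice/group).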

Series [11] can be described thus: Drug level in Balb/c mouse treated with 2-{[4-({(Furan-2-ylmethyl)[(5-methylthiophen-2-yl)-methyl]amino}methyl)phenyl]carbonyl}-1,2,3,4-tetrahydroisoquinolin-7-yl Sulfamate assessed as metabolite formation at 30 mg/kg, po administered via gavage as single dose using MC/EtOH formulation by LC-MS/MS analysis. It counts as ADME, organism-based. Conditions: in vivo. A digest of the protocol: as §2

Take `O=C(c1ccc(OCCN2CCCCC2)cc1)c1c(-c2ccc(O)cc2)sc2cc(O)ccc12` [RALOXIFENE]: the Activity entry in series [1] is recorded as “Non-Toxic”; in [2] it was “Non-Toxic”; with Mus musculus [3], 100%; in the series with Mus musculus [4], 100%; in the series on Mus musculus [5] it was “Toxic”.

For the molecule `C[C@]12CC[C@@H]3c4ccc(O)cc4CC[C@H]3[C@@H]1CC[C@@H]2O` [ESTRADIOL], the Activity in the series on Mus musculus [6] and with Mus musculus [7] was 100% each time.

In the case of `COc1cc2c(cc1OS(N)(=O)=O)CC[C@@H]1[C@@H]2CC[C@@]2(C)[C@H]1CC[C@@]2(O)Cc1ccccc1`, the figures for the inhibition in vivo at 5 mg/kg in the series on Mus musculus [8] and in the series with Mus musculus [9] were 100% and 71%, respectively.

As to `Cc1ccc(CN(Cc2ccc(C(=O)N3CCc4ccc(O)cc4C3)cc2)Cc2ccco2)s1`, the Drug metabolism entry in series [10] and in series [11] was “Metabolite_Detected” each time.

For orientation: inhibition in vivo means the percentage by which the read-out fell short of the control.
